Results published in ChEMBL document CHEMBL4368921, “Discovery of novel simplified isoxazole derivatives of sampangine as potent anti-cryptococcal agents” (2019).
In brackets after ≈: the same amount, converted by molar mass. Activity calls are given as the source filed them. No cut-off for these calls is given here.

Assays:
Candida albicans = assay: Antifungal activity against Candida albicans SC5314 after 48 hrs by serial dilution method; format: functional; settings: SC5314, 48 h
How it was run: (§1)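 Broth serial dilution per NCCLS. Medium was RPMI 1640 buffered with 0.165M MOPS, NaHCO3 (0.2%) and NaOH (0.27%). Strains were pre-grown in YPD at 30 °C with shaking. Inoculum 10³ CFU/mL; compounds in DMSO. Plates incubated at 35 °C for 48 h. MIC80 is the concentration giving 80% inhibition.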

Cryptococcus neoformans [1] = assay: Antifungal activity against Cryptococcus neoformans var. grubii H99 after 48 hrs by serial dilution method; format: functional; how it was run: as §1
Cryptococcus gattii = assay: Antifungal activity against Cryptococcus gattii ATCC 14116 after 48 hrs by serial dilution method; settings: ATCC 14116, 48 h
Cryptococcus neoformans [2] = assay: Antifungal activity against Cryptococcus neoformans var. grubii ATCC 34877 after 48 hrs by serial dilution method; format: functional; settings: var. grubii ATCC 34877, 48 h; how it was run: as §1
Cryptococcus neoformans [3] = assay: Antibiofilm activity against Cryptococcus neoformans var. grubii H99 at 0.062 to 8 ug/mL after 24 hrs by XTT analysis; format: functional, organism-based
How it was run: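 H99 cells at 1.0×10^6 CFU/mL in RPMI 1640 left to adhere 90 min at 37 °C. Non-adherent cells were removed and the wells washed three times with PBS. Fresh RPMI with drug (0.062-8 µg/mL) or drug-free control was added, then 24 h more at 37 °C. Formation rate by XTT reduction. Means ± SD of three independent experiments; ANOVA and t-test.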

Cryptococcus neoformans [4] = assay: Fungistatic activity against Cryptococcus neoformans var. grubii H99 at 16 ug/mL up to 48 hrs by time-growth curve assay; format: functional, organism-based
How it was run: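 Exponential-phase H99 cells were resuspended in fresh RPMI 1640 at 2×10^6 cells/mL, drug was added, and cultures were shaken at 200 rpm and 30 °C. Aliquots were removed and counted at 0, 3, 6, 9, 12, 24 and 48 h. The control received DMSO. Three independent experiments were run.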

Cryptococcus neoformans [5] = assay: Fungicidal activity against Cryptococcus neoformans var. grubii H99 at 16 ug/mL after 48 hrs by time-kill assay; format: functional, organism-based
How it was run: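 Exponential-phase H99 cells were washed three times in PBS and resuspended in RPMI 1640 at 2×10^6 cells/mL. After drug was added, cultures were shaken at 200 rpm and 30 °C. Samples were taken at 0, 6, 12, 24 and 48 h, diluted, and plated on SDA agar. Viable counts were read after 48 h at 30 °C.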

Row | SMILES | MIC80 (Candida albicans) | MIC80 (Cryptococcus neoformans [1]) | MIC80 (Cryptococcus gattii) | MIC80 (Cryptococcus neoformans [2]) | Activity (Cryptococcus neoformans [3]) | Activity (Cryptococcus neoformans [4]) | Activity (Cryptococcus neoformans [5])
1 | O=C1c2ccsc2C(=O)c2c(-c3ccccc3F)noc21 | > 64 µg/mL | 0.25 µg/mL (≈ 0.835 µM) | – | – | – | – | –
2 | Cc1cccc(-c2noc3c2C(=O)c2sccc2C3=O)c1 | > 64 µg/mL | 1 µg/mL (≈ 3.39 µM) | – | – | – | – | –
3 | COCc1noc2c1C(=O)c1sccc1C2=O | 8 µg/mL (≈ 32.1 µM) | 0.25 µg/mL (≈ 1 µM) | 0.5 µg/mL (≈ 2.01 µM) | 0.25 µg/mL (≈ 1 µM) | – | – | –
4 | O=C1c2ccsc2C(=O)c2c(-c3ccccc3Br)noc21 | > 64 µg/mL | 0.25 µg/mL (≈ 0.694 µM) | – | – | – | – | –
5 | O=C1c2ccsc2C(=O)c2c(-c3ccsc3)noc21 | > 64 µg/mL | 1 µg/mL (≈ 3.48 µM) | – | – | – | – | –
6 | O=C1c2ccsc2C(=O)c2c(-c3cccs3)noc21 | > 64 µg/mL | 2 µg/mL (≈ 6.96 µM) | – | – | – | – | –
7 | O=C1c2ccsc2C(=O)c2c(-c3ccc(Br)cc3)noc21 | > 64 µg/mL | > 64 µg/mL | – | – | – | – | –
8 | CCCc1noc2c1C(=O)c1sccc1C2=O | 4 µg/mL (≈ 16.2 µM) | 0.12 µg/mL (≈ 0.485 µM) | 0.25 µg/mL (≈ 1.01 µM) | 0.12 µg/mL (≈ 0.485 µM) | Active | – | –
9 | OC(Cn1cncn1)(Cn1cncn1)c1ccc(F)cc1F [FLUCONAZOLE] | 0.25 µg/mL (≈ 0.816 µM) | 2 µg/mL (≈ 6.53 µM) | 8 µg/mL (≈ 26.1 µM) | 8 µg/mL (≈ 26.1 µM) | – | Active | inactive
10 | O=C1c2ccsc2C(=O)c2c(-c3ccccn3)noc21 | 8 µg/mL (≈ 28.3 µM) | 0.25 µg/mL (≈ 0.886 µM) | – | – | – | – | –
11 | COc1ccccc1-c1noc2c1C(=O)c1sccc1C2=O | > 64 µg/mL | 0.5 µg/mL (≈ 1.61 µM) | – | – | – | – | –
12 | C[C@@H](c1ncncc1F)[C@](O)(Cn1cncn1)c1ccc(F)cc1F [VORICONAZOLE] | 0.12 µg/mL (≈ 0.344 µM) | 0.12 µg/mL (≈ 0.344 µM) | 0.12 µg/mL (≈ 0.344 µM) | 0.12 µg/mL (≈ 0.344 µM) | – | – | –
